# Assays:
# A549 = assay: Cytotoxicity against human A549 cells assessed as inhibition of cell viability incubated for 48 hrs by MTT assay; type: functional, cell-based; settings: A549, 48 h
# How it was run: (§1)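 Log-phase cells seeded at 5 × 10^4 cells per mL in 96-well plates, cultured overnight at 37 °C, 5% CO2, then treated at 100, 50, 25, 12.5 and 6.25 μmol L−1, triplicate wells per concentration, for 48 h. MTT (20 μL of 5 mg ml−1) added for 4 h; after centrifugation the medium was removed and the formazan dissolved in DMSO. A570 was read and IC50 calculated. Cisplatin served as positive control.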
# HeLa = assay: Cytotoxicity against human HeLa cells assessed as inhibition of cell viability incubated for 48 hrs by MTT assay; type: functional, cell-based; how it was run: as §1
# HCC1806 [1] = assay: Cytotoxicity against human HCC1806 cells assessed as inhibition of cell viability incubated for 48 hrs by MTT assay; type: functional, cell-based; settings: HCC1806, 48 h; how it was run: as §1
# HCC1806 [2] = assay: Induction of apoptosis in human HCC1806 cells assessed as proportion of early apoptotic cells at 3 uM incubated for 24 hrs by AnnexinV-FITC/PI staining based flow cytometry (reference value: 5.32 %); type: functional
# [3] = molecular target: Vascular endothelial growth factor receptor 2 (Homo sapiens) (UniProt P35968); assay: Inhibition of VEGFR-2 (unknown origin) at 25 uM incubated for 90 mins by Kinase-Glo MAX reagent based luminescence analysis relative to control
# Sequence of Vascular endothelial growth factor receptor 2 (Homo sapiens) (P35968 whole entry): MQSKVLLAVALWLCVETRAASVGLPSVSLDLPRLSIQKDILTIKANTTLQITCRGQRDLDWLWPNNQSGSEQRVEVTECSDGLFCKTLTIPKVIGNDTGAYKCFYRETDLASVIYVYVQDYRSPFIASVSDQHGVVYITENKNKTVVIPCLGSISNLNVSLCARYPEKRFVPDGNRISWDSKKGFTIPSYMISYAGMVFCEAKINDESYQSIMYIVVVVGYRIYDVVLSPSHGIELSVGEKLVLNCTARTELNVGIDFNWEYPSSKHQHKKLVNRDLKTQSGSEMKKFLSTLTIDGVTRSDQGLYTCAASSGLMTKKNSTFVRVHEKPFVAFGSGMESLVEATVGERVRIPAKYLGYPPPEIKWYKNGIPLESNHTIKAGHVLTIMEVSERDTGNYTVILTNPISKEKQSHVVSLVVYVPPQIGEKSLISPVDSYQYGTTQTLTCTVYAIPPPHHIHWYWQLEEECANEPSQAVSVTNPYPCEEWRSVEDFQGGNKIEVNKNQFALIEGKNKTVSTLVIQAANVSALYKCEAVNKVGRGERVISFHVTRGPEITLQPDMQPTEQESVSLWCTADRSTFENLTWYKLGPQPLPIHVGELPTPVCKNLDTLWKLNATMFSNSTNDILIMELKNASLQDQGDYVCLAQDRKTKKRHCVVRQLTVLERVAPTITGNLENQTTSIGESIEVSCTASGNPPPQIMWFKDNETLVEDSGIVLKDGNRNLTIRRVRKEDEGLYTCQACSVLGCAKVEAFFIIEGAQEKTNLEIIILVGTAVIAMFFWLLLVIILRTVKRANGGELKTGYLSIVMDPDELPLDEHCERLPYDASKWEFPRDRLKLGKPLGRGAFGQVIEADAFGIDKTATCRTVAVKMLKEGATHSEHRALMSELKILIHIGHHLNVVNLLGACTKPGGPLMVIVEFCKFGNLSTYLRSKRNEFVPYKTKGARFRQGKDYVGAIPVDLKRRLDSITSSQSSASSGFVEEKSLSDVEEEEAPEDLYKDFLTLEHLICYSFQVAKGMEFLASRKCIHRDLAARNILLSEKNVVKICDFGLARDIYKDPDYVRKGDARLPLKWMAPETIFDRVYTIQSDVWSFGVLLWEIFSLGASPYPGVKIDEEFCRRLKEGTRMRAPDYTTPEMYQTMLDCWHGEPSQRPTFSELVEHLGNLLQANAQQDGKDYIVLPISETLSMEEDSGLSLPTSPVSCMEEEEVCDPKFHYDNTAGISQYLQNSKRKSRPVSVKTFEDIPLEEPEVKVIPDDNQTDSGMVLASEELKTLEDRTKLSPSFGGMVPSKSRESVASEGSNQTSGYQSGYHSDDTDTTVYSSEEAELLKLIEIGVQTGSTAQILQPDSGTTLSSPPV
# How it was run: (§2)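 A VEGFR-2 (KDR) kinase kit was used. Compound was made in DMSO and diluted in 1× kinase buffer 1, with matched DMSO in all wells. Master mix and compound were combined, and the reaction was started with diluted VEGFR-2 kinase, then incubated at 30 °C for 45 min. Kinase-Glo MAX reagent was added for 15 min at room temperature before luminescence was read. Blank and positive-control wells were included.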
# HCC1806 [4] = assay: Induction of apoptosis in human HCC1806 cells assessed as proportion of late apoptotic cells at 3 uM incubated for 24 hrs by AnnexinV-FITC/PI staining based flow cytometry (reference value: 5.29 %); type: functional
# [5] = molecular target: Vascular endothelial growth factor receptor 2 (Homo sapiens) (UniProt P35968); assay: Inhibition of VEGFR-2 (unknown origin) at 50 uM incubated for 90 mins by Kinase-Glo MAX reagent based luminescence analysis relative to control
# HCC1806 [6] = assay: Induction of apoptosis in human HCC1806 cells assessed as proportion of necrotic cells at 3 uM incubated for 24 hrs by AnnexinV-FITC/PI staining based flow cytometry (reference value: 3.40 %); type: functional
# HCC1806 [7] = assay: Induction of apoptosis in human HCC1806 cells assessed as proportion of viable cells at 3 uM incubated for 24 hrs by AnnexinV-FITC/PI staining based flow cytometry (reference value: 86.0 %); type: functional
# HCC1806 [8] = assay: Induction of apoptosis in human HCC1806 cells assessed as proportion of viable cells at 6 uM incubated for 24 hrs by AnnexinV-FITC/PI staining based flow cytometry (reference value: 86.0 %); type: functional
# HCC1806 [9] = assay: Induction of apoptosis in human HCC1806 cells assessed as proportion of necrotic cells at 6 uM incubated for 24 hrs by AnnexinV-FITC/PI staining based flow cytometry (reference value: 3.40 %); type: functional
# HCC1806 [10] = assay: Induction of apoptosis in human HCC1806 cells assessed as proportion of early apoptotic cells at 6 uM incubated for 24 hrs by AnnexinV-FITC/PI staining based flow cytometry (reference value: 5.32 %); type: functional
# [11] = molecular target: Vascular endothelial growth factor receptor 2 (Homo sapiens) (UniProt P35968); assay: Inhibition of VEGFR-2 (unknown origin) at 100 uM incubated for 90 mins by Kinase-Glo MAX reagent based luminescence analysis relative to control; how it was run: as §2
# HCC1806 [12] = assay: Induction of apoptosis in human HCC1806 cells assessed as proportion of late apoptotic cells at 6 uM incubated for 24 hrs by AnnexinV-FITC/PI staining based flow cytometry (reference value: 5.29 %); type: functional
SMILES,IC50 (A549) [µM],IC50 (HeLa) [µM],IC50 (HCC1806 [1]) [µM],other results
COc1cc2ncnc(Nc3ccc4oc(C(=O)/C=C/c5c[nH]c6ccccc56)cc4c3)c2cc1OC,> 25,4.95,9.52,
COc1cc2ncnc(Nc3ccc4oc(C(=O)/C=C/c5ccccn5)cc4c3)c2cc1OC,> 25,> 25,> 25,
COc1cc(/C=C/C(=O)c2cc3cc(Nc4ncnc5cc(OC)c(OC)cc45)ccc3o2)cc(OC)c1,> 25,5.61,5.93,Activity (HCC1806 [2]): 6.91%; inhibition [3]: 10%; Activity (HCC1806 [4]): 9.05%; inhibition [5]: 16%; Activity (HCC1806 [6]): 6.44%; Activity (HCC1806 [7]): 77.6%; Activity (HCC1806 [8]): 47.7%; Activity (HCC1806 [9]): 10%; Activity (HCC1806 [10]): 12.8%; inhibition [11]: 38%; Activity (HCC1806 [12]): 29.4%
COc1cc2ncnc(Nc3ccc4oc(C(=O)/C=C/c5ccc(N6CCOCC6)cc5)cc4c3)c2cc1OC,> 25,> 25,> 25,
COc1ccc(/C=C/C(=O)c2cc3cc(Nc4ncnc5cc(OC)c(OC)cc45)ccc3o2)cc1OC,> 25,> 25,> 25,
COc1cc2ncnc(Nc3ccc4oc(C(=O)/C=C/c5ccccc5)cc4c3)c2cc1OC,21.6,3.18,7.03,
COc1cc2ncnc(Nc3ccc4oc(C(=O)/C=C/c5ccc(N6CCN(C)CC6)cc5)cc4c3)c2cc1OC,> 25,> 25,> 25,
COc1cc2ncnc(Nc3ccc4oc(C(=O)/C=C/c5ccc(F)c(F)c5)cc4c3)c2cc1OC,> 25,> 25,16.6,
COc1cc2ncnc(Nc3ccc4oc(C(=O)/C=C/c5cccs5)cc4c3)c2cc1OC,> 25,> 25,> 25,
COc1cc2ncnc(Nc3ccc4oc(C(=O)/C=C/c5ccc(-n6cccn6)cc5)cc4c3)c2cc1OC,> 25,> 25,> 25,
COc1cc2ncnc(Nc3ccc4oc(C(=O)/C=C/c5ccncc5)cc4c3)c2cc1OC,> 25,6.36,6.4,
COc1cc2ncnc(Nc3ccc4oc(C(=O)/C=C/c5cc6ccccc6o5)cc4c3)c2cc1OC,> 25,> 25,17.1,
COc1cc2ncnc(Nc3ccc4oc(C(=O)/C=C/c5ccc(Cl)cc5)cc4c3)c2cc1OC,> 25,> 25,> 25,
COc1cc2ncnc(Nc3ccc4oc(C(=O)/C=C/c5ccc(N(C)C)cc5)cc4c3)c2cc1OC,> 25,> 25,> 25,
COc1cc2ncnc(Nc3ccc4oc(C(=O)/C=C/c5ccc(O)cc5)cc4c3)c2cc1OC,6.27,6.19,6.6,
COc1cc2ncnc(Nc3ccc4oc(C(=O)/C=C/c5ccc(C)o5)cc4c3)c2cc1OC,> 25,> 25,> 25,
COc1cc2ncnc(Nc3ccc4oc(C(=O)/C=C/c5c[nH]c6ccc(Br)cc56)cc4c3)c2cc1OC,> 25,> 25,> 25,
COc1cc2ncnc(Nc3ccc4oc(C(=O)/C=C/c5ccc(Br)cc5)cc4c3)c2cc1OC,> 25,24.8,18.4,
